Source: PubChem BioAssay (several laboratories)
Only some compounds are listed: those with a hit (about 2.2% of all), similar ones and a draw of the others.
Neddyl block – inhibitors of cullin neddylation, primary screen, biochemical, TR-FRET, uHTS, NAE and Ubc12. inhibition, % at 25 µM. hit rate 0.58% among 360,000. AID 651699, 2012; in the data active = inhibition above about 36%
Target sequence (P61081 whole entry, looked up): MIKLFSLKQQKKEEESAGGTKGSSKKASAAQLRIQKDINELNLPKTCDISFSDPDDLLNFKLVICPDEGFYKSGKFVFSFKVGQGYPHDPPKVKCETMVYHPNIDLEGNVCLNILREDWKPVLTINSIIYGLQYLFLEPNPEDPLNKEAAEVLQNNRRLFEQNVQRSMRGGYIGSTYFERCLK
Target sequence (Q13564 whole entry, looked up): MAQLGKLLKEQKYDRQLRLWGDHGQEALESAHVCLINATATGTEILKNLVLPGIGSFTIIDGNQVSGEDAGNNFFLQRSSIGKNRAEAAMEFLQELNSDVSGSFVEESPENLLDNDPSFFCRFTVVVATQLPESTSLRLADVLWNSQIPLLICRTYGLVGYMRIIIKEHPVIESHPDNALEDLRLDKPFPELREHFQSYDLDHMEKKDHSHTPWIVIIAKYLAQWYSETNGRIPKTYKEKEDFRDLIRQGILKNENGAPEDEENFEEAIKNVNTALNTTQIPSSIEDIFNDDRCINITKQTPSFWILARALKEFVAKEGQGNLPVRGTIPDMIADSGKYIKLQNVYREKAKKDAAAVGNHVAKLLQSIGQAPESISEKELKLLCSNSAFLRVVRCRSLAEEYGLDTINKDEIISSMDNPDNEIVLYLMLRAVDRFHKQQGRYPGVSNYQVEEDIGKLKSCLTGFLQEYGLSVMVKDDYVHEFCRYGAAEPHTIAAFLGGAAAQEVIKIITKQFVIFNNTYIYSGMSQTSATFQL
PfGluPho inh – PfG6PD enzyme inhibitors, primary screen, biochemical, fluorescence intensity, uHTS. glucose-6-phosphate dehydrogenase-6-phosphogluconolactonase (Plasmodium falciparum 3D7). inhibition, % at 20 µM. hit rate 0.78% among 350,000. PfGluPho enzyme, NADPH resazurin-diaphorase fluorescence;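 active = inhibition reaching at least a set limit at 20 µM in the primary screen, cut at about 59% in these data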
HKDC1 inhibitor – HKDC1 hexokinase inhibitors, primary screen, biochemical, fluorescence, uHTS; Q2TB90; hit rate 0.16% among 340,000; recombinant HKDC1, G6PDH/diaphorase resazurin coupled fluorescence; inhibition, % at 20 µM;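 active = inhibition above about 35% when tested at 20 µM, limit read from the data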
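Assay system: in-house recombinant HK5 (HKDC1) enzyme. Input: HKDC1 at 5 µg/mL. Medium: Tris pH 8.0 buffer with MgCl2, Tween-20, BSA, BME. Dosing: single 20 µM dose. Schedule: 90 min reaction incubation at room temperature, dark. Signal: resazurin-to-resorufin fluorescence via G6PDH and diaphorase coupling, 525/613 nm. Controls: DMSO-enzyme wells negative, buffer-substituted wells positive.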
PfM18AAP inh – PfM18AAP inhibitors, malaria aminopeptidase, primary screen, biochemical, QFRET, recombinant enzyme; H-Glu-NHMec fluorogenic cleavage; inhibition, % at 7.35 µM; hit rate 1.2% among 290,000;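 active = inhibition above the campaign mean inhibition over all tested compounds plus 3 SD, cut at about 28% in these data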
HKDC1 act conf – HKDC1 hexokinase activators, confirmation, biochemical, single concentration; hit rate 14% among 740; recombinant HKDC1, G6PDH/diaphorase resazurin fluorescence; stronger effect = lower value; shares compounds with HKDC1 inhibitor; inhibition, % at 20 µM;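 active = inhibition at or below a set negative limit, negative inhibition meaning the enzyme was activated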
PfGluPho conf – PfG6PD inhibitors, hit retest, confirmation, biochemical, fluorescence intensity, single concentration. shares compounds with PfGluPho inh. recombinant PfGluPho, NADPH-diaphorase-resazurin fluorescence. inhibition, % at 20 µM. hit rate 34% among 2,400;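 active = inhibition of at least 50% at 20 µM in any single replicate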
Diaphorase 10uM – diaphorase inhibitors and chemical oxidizers, confirmation, counter-screen for P. falciparum G6PD inhibitor project, biochemical, fluorescence intensity, 10 µM NADPH | inhibition, % at 20 µM | hit rate 39% among 820 | AID 504862, 2011 | shares compounds with PfGluPho inh | diaphorase-coupled resazurin reduction, NADPH 10 uM;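 active = average inhibition reaching 50% or more with the compound at 20 µM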;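 note: resorufin red fluorescence formed as diaphorase reduces resazurin using NADPH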
Diaph ctr 30uM – diaphorase inhibitors and chemical oxidizers, confirmation, counter-screen for P. falciparum G6PD inhibitor project, biochemical, fluorescence intensity, 30 µM NADPH. hit rate 29% among 820. AID 504863, 2011. inhibition, % at 20 µM. Diaphorase/resazurin coupled assay, resorufin fluorescence. shares compounds with PfGluPho inh;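 active = inhibition averaging 50% or more, tested at 20 µM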
Numbers stand for hits; i = inactive; nt = no result shown.

SMILES	Neddyl block	PfGluPho inh	HKDC1 inhibitor	PfM18AAP inh	PfGluPho conf	others
O=C(Nc1nnc(S(=O)(=O)N2CCCCCC2)s1)c1ccc(Br)cc1	i	72	i	i	i
CC1(OC(=O)C2CCCC2)C(=O)C=C2C=C(c3ccsc3)N(C3CCCC3)C=C2C1=O (stereo not given)	i	63	i	nt	i
COc1cc(OC)cc(C(=O)NC2CC3CCC(C2)N3C)c1 (stereo not given)	i	i	i	nt	nt
O=C(/C=C/c1cccs1)Nc1scc(-c2ccccc2)c1C(=O)O	i	70	81	i	i	HKDC1 act conf=i
S=c1nc[nH]c2c1ncn2-c1ccc(Cl)cc1	i	66.3	i	nt	i
COc1ncnc2c1oc1nc(C(C)C)c3c(c12)CC(C)(C)OC3	i	62	53	i	i	HKDC1 act conf=i
CCCN(CCC)C(=S)NC(=O)c1ccc(-c2ccccc2)cc1	i	i	i	i	nt	HKDC1 act conf=i
CN1CCSc2ccc(C(=O)NCc3ccccc3F)cc21	i	63	i	i	i
Cc1c(/C=N/NC(N)=O)c2ccccn2c1C(=O)c1ccc(F)cc1	i	i	i	i	nt
COCC(=O)/C=C1\Sc2ccccc2N1C	i	i	i	i	nt
COc1ccccc1Nc1nnc(SCc2nnc(-c3cc(OC)c(OC)c(OC)c3)o2)s1	i	i	i	i	nt	HKDC1 act conf=i
N=c1n(CCN2CCCCC2)c2ccccc2n1CC(=O)c1ccc(Cl)c(Cl)c1	i	93.0	i	i	i
CCCC(=O)N1CCN(Cc2ccc3c(c2)OCO3)CC1	i	i	i	i	nt	HKDC1 act conf=i
Cc1c(NC(=O)c2cc(-c3cccc(Cl)c3)on2)c(=O)n(-c2ccccc2)n1C	i	i	i	i	nt
Cc1ccc(NC2=C/C(=N\S(=O)(=O)c3cccs3)c3ccccc3C2=O)c(C)c1	i	102	40	i	58	HKDC1 act conf=i;Diaphorase 10uM=60;Diaph ctr 30uM=57
Cn1c(=O)c2c([nH]c(=S)n2Cc2ccc(Cl)cc2)n(C)c1=O	i	62	i	30	i
CCc1c(C)nc2c(Br)cccc2c1SCCC#N	i	59	i	i	i
COc1cccc2c1C(=N)c1c(O)c3c(c(O)c1C2=O)CC(O)(C(C)=O)CC3OC1CC(N)C(O)C(C)O1 (stereo not given)	i	60	i	nt	i
O=C(c1ccc2c(c1)N(Cc1ccccc1F)C(=O)c1ccccc1S2)N1CCOCC1	nt	69	i	i	i
O=C(Cc1ccsc1)NNC(=O)c1cccc(Cl)c1	i	i	i	i	nt
Cc1ccc(Cl)cc1NC1=C/C(=N\S(=O)(=O)c2cccs2)c2ccccc2C1=O	i	95	36	i	58	HKDC1 act conf=i;Diaphorase 10uM=i;Diaph ctr 30uM=i
C#CCNC(=O)C[C@@H]1C[C@@]2(C(=O)OCC)CCCC=C2N(Cc2ccccc2)C1=O	i	nt	nt	nt	nt
O=C(Nc1ccc2nc(-c3ccc(Br)o3)[nH]c2c1)c1cccs1	i	86	i	i	i
CC(C)CC1Nc2ccc(C(=O)NCCCN3CCOCC3)cc2NC1=O (stereo not given)	i	i	i	i	nt
O=C(CNC(=O)c1ccncc1)N/N=C/c1ccc(O)cc1O	i	i	i	i	nt	HKDC1 act conf=i
SMILES	Neddyl block	PfGluPho inh	HKDC1 inhibitor	PfM18AAP inh	PfGluPho conf	others
Cc1c(C(=O)Nc2nnc(C(F)(F)F)s2)oc2ccccc12	i	103.8	i	nt	70.5	Diaphorase 10uM=82.8;Diaph ctr 30uM=67.7
C[C@@]12C(=O)N(CC3CCCO3)CC(=O)N1[C@H]1c3ccccc3OC[C@@H]1[C@@H]2c1ccccc1 (stereo not given in full)	i	i	i	nt	nt
O=C(Nc1nnc(S(=O)(=O)N2CCCCC2)s1)c1ccc(Cl)cc1	i	106	i	i	44	Diaphorase 10uM=59;Diaph ctr 30uM=i
CC(=O)Nc1ccc(S(=O)(=O)NNc2cccc(C)c2)cc1	i	76.2	i	i	45.1	Diaphorase 10uM=i;Diaph ctr 30uM=i
Cc1cccc(NC(=O)c2sc3nc(-c4ccc(F)cc4)cn3c2C)n1	i	i	i	i	nt
Cc1cc(C)c2c(=N)c3ccccc3n(CCCCCCCCn3c4ccccc4c(=N)c4c(C)cc(C)nc43)c2n1	i	76	74	nt	51	HKDC1 act conf=i;Diaphorase 10uM=i;Diaph ctr 30uM=i
CC(=O)NC12CC3CC(C1)CC(C(=O)Nc1nc4ccc(S(C)(=O)=O)cc4s1)(C3)C2	i	i	i	i	nt
COc1cccc(/C=N/NC(=O)CNC(=O)c2ccc3c(c2)OCCO3)c1O	i	i	i	i	nt
O=S(c1ccccc1O)S(=O)c1ccccc1O (stereo not given)	i	94	i	nt	75	Diaphorase 10uM=i;Diaph ctr 30uM=i
CCC(C)C(N)C1=NC(C(=O)N[C@@H](CC(C)C)C(=O)N[C@H](CCC(=O)[O-])C(=O)N[C@H](C(=O)N[C@H]2CCCCNC(=O)[C@H](CC(N)=O)NC(=O)[C@@H](CC(=O)[O-])NC(=O)[C@H](Cc3cnc[nH]3)NC(=O)[C@@H](Cc3ccccc3)NC(=O)[C@H]([C@@H](C)CC)NC(=O)[C@@H](CCCN)NC2=O)[C@@H](C)CC)CS1.[Zn+2] (stereo not given in full)	i	64	92	nt	i	HKDC1 act conf=i
Cc1cc(CNC(=O)c2cccc(OC3CCN(S(=O)(=O)N(C)C)CC3)c2)on1	i	i	i	i	nt
O=c1cc(-c2c(F)c(F)c(F)c(F)c2F)oc2ccccc12	i	i	i	i	nt
O=C1C(=NO)CCc2ccccc21	i	62	i	nt	i
CN=c1scc(-c2cccs2)n1/N=C/c1ccccc1O	i	i	i	i	nt
Cc1ccc(C(=O)Nc2scc(-c3ccccc3)c2C(=O)O)cc1	41	105	i	nt	i
CC(C)(C)C1CCN2CCCC(c3ccc([N+](=O)[O-])cc3)(C1)C21OCCO1 (stereo not given)	i	nt	nt	nt	nt
CCOc1ccc(-n2c(C)cc(C(=O)CCl)c2C)cc1	i	i	i	i	nt	HKDC1 act conf=i
Cc1onc(-c2ccccc2)c1C(=O)NNC(=S)NC(=O)/C=C/c1cccs1	i	i	i	i	nt	HKDC1 act conf=i
COC(=O)CCc1c(COC(C)=O)[nH]c(C(=O)OCc2ccccc2)c1C	i	i	i	i	nt
Cc1cc(NC(=O)c2oc3ccccc3c2C)ccc1-n1cnnn1	i	111.3	i	i	73.1	Diaphorase 10uM=71.8;Diaph ctr 30uM=i
CC(C)c1nc2oc3c(NCc4ccccn4)ncnc3c2c2c1COC(C)(C)C2	i	65	35	nt	i	HKDC1 act conf=i
N#Cc1c(SCC(=O)Nc2nc3ccccc3s2)sc2c(O)cc(=O)[nH]c12	i	i	i	nt	nt
